MC4R antagonist = human MC4R antagonism in cAMP assay; P32245; MC4R-expressing cells, MTII-stimulated cAMP, LANCE TR-FRET; inhibition, % at 6.5 µM; hit rate 0.48% among 360,000;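 active means inhibition above its plate's cutoff, the mean of tested wells on that plate plus 3 SD, cut at about 29% in these data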;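 further: 0% = Melanotan II alone and 100% = Melanotan II plus saturating MCL0020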
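Test system: U2OS cells stably expressing human melanocortin 4 receptor (MC4R); also added: Melanotan II challenge; compound: 6.5 µM single dose; timing: 30-min compound preincubation, 1-h Melanotan II challenge, 1-h detection, room temperature; signal: Eu-cAMP/anti-cAMP TR-FRET, emission 671 nm; repeats: one well per compound, no replicates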
m5-HT2A agonist = mouse HTR2A agonism via beta-arrestin recruitment | P35363 | CHO-K1 mHTR2A beta-arrestin complementation, luminescence; percent of 30 µM serotonin response | activation, % at 7.6 µM | hit rate 0.66% among 360,000;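 active means activation above a run cutoff, the mean activation of all tested compounds plus 3 SD, cut at about 14% in these data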;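 further: 0% = plate median of compound wells and 100% = 30 µM serotonin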
GAA850 FXN act = increases GAA850 frataxin promoter reporter activity | HEK293 lucGAA850 FXN promoter luciferase reporter, 24 h; percent of 10 µM SAHA response | activation, % at 6 µM | AID 540364 | hit rate 0.56% among 360,000;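 active means activation above the average of all compounds screened plus 3 SD, cutoff fixed separately per campaign, cut at about 7.5% in these data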;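 further: 0% = DMSO wells and 100% = 10 µM SAHA wells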
MC4R barr agon = activates human MC4R beta-arrestin recruitment. P32245. U2OS MC4R beta-arrestin complementation, luminescence; percent of melanotan II response, DMSO zero. activation, % at 8.9 µM. hit rate 0.98% among 360,000. AID 540308;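 active means activation above a per-plate cutoff, the mean activation of sample wells on that plate plus 3 SD, cut at about 8% in these data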
AHR act = activates the human aryl hydrocarbon receptor | P35869 | AHR-responsive luciferase reporter cells, luminescence | activation, % at 5 µM | hit rate 2.5% among 320,000 | AID 2796; in the data active means activation above about 47%;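 further: 0% = vehicle wells and 100% = reference agonist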
MC4R barr conf = human MC4R beta-arrestin agonism confirmation | shares compounds with MC4R barr agon | U2OS MC4R beta-arrestin recruitment, luminescence; scaled DMSO 0%, Melanotan II 100% | activation, % at 8.9 µM | hit rate 31% among 2,400;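 active means mean activation across replicates above the hit cutoff set in the earlier primary screen, cut at about 8% in these data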
MOR DOR agonist = counter-screen for MC4R agonists: agonists of mu-delta opioid heterodimer; shares compounds with MC4R barr agon; U2OS PathHunter beta-arrestin, beta-gal luminescence; percent of deltorphin B response, DMSO zero; activation, % at 9.2 µM; hit rate 5.8% among 2,400;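 active means mean activation across replicates exceeds the hit threshold derived in the earlier primary screen, cut at about 18% in these data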;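 further: 100% = deltorphin B at 0.9 µM final and 0% = DMSO alone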
Starred values were filed as active, the others as inactive; / = no result shown. A selection: hits, their analogues and other compounds. The true share with any hit is near 4.7%.

SMILES | MC4R antagonist | m5-HT2A agonist | GAA850 FXN act | MC4R barr agon | AHR act | MC4R barr conf | MOR DOR agonist
O=C(COC(=O)c1ccccc1OC(F)F)Nc1ccc(N2CCCCC2)cc1 | -2 | 0 | 0 | 11* | 2 | -1 | 4
CCNC(=S)N/N=C/c1cc(Br)cc(Br)c1OC | 24 | 0 | -2 | 12* | 63* | 2 | 8
Cc1[nH]c2ccccc2c1C(=O)CSc1nc2ccccc2[nH]1 | 0 | 1 | -3 | 2 | 28 | / | /
O=C(c1ccccc1-c1nc(-c2ccccc2)no1)N1CCOCC1 | -3 | 0 | 2 | -2 | 5 | / | /
CCOc1ccc(N2C(=O)/C(=C/c3cccs3)N(C)C2=S)cc1 | 4 | 1 | 1 | 26* | 1 | 12* | 4
CCc1nc2c(OCc3cccc(Cl)c3)cccn2c1N(C)C(C)=O | -4 | 7 | 1 | 3 | / | / | /
CCCCCCCCNC(=O)c1cccnc1SCC(=O)Nc1ccc(OC)cc1OC | 5 | 3 | 2 | 11* | 0 | 18* | 29*
CCOC(=O)C1(Cc2cccc(OC)c2)CCN(C/C=C/c2ccc(OC)cc2)CC1 | -2 | -9 | -3 | 2 | 1 | / | /
Nc1ccccc1-c1nnc(-c2ccc(-c3ccccc3)cc2)o1 | -1 | 2 | 6 | 12* | 76* | 7 | 1
C=CCc1cc(/C=N/NC(=O)CSc2nnc(CCCc3ccc(OC)cc3)o2)cc(OC)c1O | 14 | 0 | -1 | 33* | 17 | 5 | 3
COCOCCn1cc(CN2CCS(=O)(=O)N(Cc3ccc(-c4ccc(OC)c(OC)c4)cc3)C(C)C2=O)nn1 (stereo not drawn) | 15 | 6 | 1 | 1 | / | / | /
CCc1cccc(NC(=O)C2CCCN2S(=O)(=O)c2ccccc2C(F)(F)F)c1 (stereo not drawn) | 13 | -1 | 1 | 0 | / | / | /
O=C(COC(=O)CNC(=O)c1ccccc1Cl)NC1CC1 | 0 | -2 | 0 | 1 | 0 | / | /
COc1ccccc1-c1ccc2c(c1)C(C)(Cc1ccc(Cl)cc1)C(=O)N2 (stereo not drawn) | 13 | 3 | 2 | 1 | / | / | /
Oc1ccc(/C=N/N2CCN(C3c4ccccc4-c4ccccc43)CC2)cc1O | 18 | -2 | 1 | 28* | 2 | 13* | 13
Cc1ccc(OCC(=O)Nc2sc3c(c2C#N)CCC3)cc1 | 3 | 7 | 5 | 11* | -4 | 1 | 3
COc1ccc([C@H]2CC(=O)C=C(c3cc(OC)ccc3OC)C2)cc1 | -12 | 1 | -3 | 0 | 4 | / | /
O=C(c1cc(-c2ccc(O)cc2)on1)N1CCN(c2ccc(F)cc2)CC1 | 11 | -5 | 3 | 11* | -1 | -1 | 6
Cc1ccc(S(=O)(=O)N2[C@@H](CO)CO[C@H]2CC(=O)c2ccc(F)cc2)cc1 | / | -4 | / | / | / | / | /
O=C(Nc1nnc(SCc2ccccc2)s1)c1cc2c(s1)CCCC2 | -3 | -3 | 0 | 20* | 11 | 8.3* | 3
O=C(Nc1ccc(F)cc1F)c1cc(Cl)sc1Cl | -1 | 1 | 3 | -2 | 0 | / | /
O=C(CCCOC(=O)c1ccc(O)cc1O)c1ccc(Br)cc1 | 5 | 0 | -1 | 10* | / | 8.7* | 7
O=C(CCN1C(=O)/C(=C/c2cccs2)SC1=S)Nc1ccc(O)cc1 | -4 | -7 | -1 | 11* | 1 | 6 | 6
O=C(COC(=O)Cc1c[nH]c2ccccc12)Nc1cc(S(=O)(=O)N2CCOCC2)ccc1Cl | 14 | -10 | 0 | 1 | 7 | / | /
CCC(C)c1ccc2oc(-c3ccc(NC(=O)Cn4cnc5c(=O)n(C)c(=O)n(C)c54)cc3)nc2c1 (stereo not drawn) | 24 | -3 | 0 | 14* | 11 | 8.6* | /
COc1ccccc1Nc1nc(NCc2ccco2)nc(N)c1[N+](=O)[O-] | -8 | 3 | 3 | 8 | 8 | / | /
S=c1[nH]nc(-c2ccccc2)n1/N=C/c1ccc(-c2ccccc2Cl)o1 | 9 | -2 | -6 | 12* | 53* | -3 | 2
